Assay results as given in article PMC10395006 (Archives of toxicology, 2022).

Key:
HepG2 cells [1] = system: HepG2 cells
[2] = cited from earlier work
[3] = molecular target: T1, CYP2D6-overexpressing HepG2 cells (Homo sapiens, UniProt P10635)
HepG2 cells [4] = test: Cellular ATP assay; type: cell-based, human; conditions: 24 h
[5] = system: CYP1A2-overexpressing HepG2 cells; test: Mass spectrometry of perhexiline and metabolites in CYP-overexpressing cells; type: in vitro ADME, human; conditions: 5 μM perhexiline, 24 h
[6] = system: CYP1A2-overexpressing HepG2 cells; test: Perhexiline toxicity endpoints; type: cell-based, human; conditions: 5–10 μM, 24 h
[7] = system: CHOP in EV control HepG2 cells; test: Western blot of ER stress marker CHOP; type: cell-based, human; conditions: EV control cells upon perhexiline treatment
How it was run: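 Empty-vector control HepG2 cells seeded at 3 × 10^5 cells/ml in 60 mm plates and treated about 24 h after seeding, with 0.1% v/v DMSO as control. Cells lysed directly in RIPA buffer with protease inhibitor cocktail and total protein quantified. Immunoblotted with primary antibodies against CHOP, using GAPDH as loading reference.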

HepG2 cells [8] = test: Caspase 3/7 activity; type: cell-based, human; conditions: 7.5 or 10 μM, 24 h
[9] = system: CYP2C19-overexpressing HepG2 cells; test: Mass spectrometry of perhexiline and metabolites in CYP-overexpressing cells; type: in vitro ADME, human; conditions: 5 μM perhexiline, 24 h
[10] = molecular target: T1, CYP2D6-overexpressing HepG2 cells; type: cell-based
[11] = molecular target: T1, CYP2D6-overexpressing HepG2 cells; test: Mass spectrometry of perhexiline and metabolites in CYP-overexpressing cells; conditions: 5 μM perhexiline, 24 h
[12] = molecular target: T2, CYP3A4-overexpressing HepG2 cells (Homo sapiens, UniProt P08684); test: as above; conditions: 5 μM perhexiline, 24 h
HepG2 cells [13] = test: Mitochondrial membrane potential; type: cell-based, human; conditions: 2.5-10 μM, 24 h
[14] = molecular target: T2, CYP3A4-overexpressing HepG2 cells; type: cell-based
HepG2 cells [15] = test: Lactate dehydrogenase; type: cell-based, human; conditions: 2.5-10 μM, 24 h
[16] = system: ATF6, ERN1, EIF2AK3, ATF4, and DDIT3 mRNA in EV control HepG2 cells; test: Quantitative real-time PCR of ER stress genes; type: cell-based, human; conditions: 10 μM, 24 h
[17] = system: Primary human hepatocytes; test: Cellular ATP assay; type: cell-based; conditions: 24 h
[18] = CellTiter-Blue cell viability assay; conditions: human, HepG2 cells
HepG2 cells [19] = test: CellTiter-Blue cell viability assay; conditions: 2.5-10 μM, 24 h
[20] = system: CYP2C19-overexpressing HepG2 cells; test: Perhexiline toxicity endpoints; type: cell-based, human; conditions: 5–10 μM, 24 h
CYP2C19 = CYP2C19 (Homo sapiens, UniProt P33261); conditions: human liver microsomes
CYP3A4 = conditions: human liver microsomes
[21] = ketoconazole (CYP3A4 inhibitor)

T2 sequence (P08684 whole entry): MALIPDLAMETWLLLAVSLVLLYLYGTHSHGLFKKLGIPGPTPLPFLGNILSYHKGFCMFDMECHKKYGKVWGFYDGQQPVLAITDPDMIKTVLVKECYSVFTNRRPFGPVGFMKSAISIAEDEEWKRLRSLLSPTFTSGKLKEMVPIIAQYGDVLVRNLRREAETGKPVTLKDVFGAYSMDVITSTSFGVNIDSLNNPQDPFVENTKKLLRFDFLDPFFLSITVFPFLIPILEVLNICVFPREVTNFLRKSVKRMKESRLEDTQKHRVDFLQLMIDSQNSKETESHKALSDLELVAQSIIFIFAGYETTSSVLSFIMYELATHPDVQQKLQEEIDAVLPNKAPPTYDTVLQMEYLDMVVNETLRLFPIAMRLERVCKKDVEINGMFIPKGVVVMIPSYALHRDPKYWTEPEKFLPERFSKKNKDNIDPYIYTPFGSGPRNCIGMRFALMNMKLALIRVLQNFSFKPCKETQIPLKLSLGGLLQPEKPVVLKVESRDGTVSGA
T1 sequence (P10635 whole entry): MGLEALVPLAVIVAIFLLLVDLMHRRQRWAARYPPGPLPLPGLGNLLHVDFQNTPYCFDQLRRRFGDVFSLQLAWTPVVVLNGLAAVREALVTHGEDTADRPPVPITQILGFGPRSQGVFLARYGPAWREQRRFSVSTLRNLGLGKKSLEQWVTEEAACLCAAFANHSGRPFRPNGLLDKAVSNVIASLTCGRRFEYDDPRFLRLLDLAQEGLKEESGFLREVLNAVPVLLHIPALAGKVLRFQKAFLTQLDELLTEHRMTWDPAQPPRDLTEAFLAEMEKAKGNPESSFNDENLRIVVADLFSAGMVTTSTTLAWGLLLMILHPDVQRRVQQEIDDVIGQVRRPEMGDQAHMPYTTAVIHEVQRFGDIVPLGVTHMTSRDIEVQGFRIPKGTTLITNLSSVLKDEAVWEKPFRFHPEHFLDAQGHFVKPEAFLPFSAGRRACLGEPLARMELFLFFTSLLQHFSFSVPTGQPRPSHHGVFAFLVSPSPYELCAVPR
Chain of CYP2C19 (P33261 whole entry): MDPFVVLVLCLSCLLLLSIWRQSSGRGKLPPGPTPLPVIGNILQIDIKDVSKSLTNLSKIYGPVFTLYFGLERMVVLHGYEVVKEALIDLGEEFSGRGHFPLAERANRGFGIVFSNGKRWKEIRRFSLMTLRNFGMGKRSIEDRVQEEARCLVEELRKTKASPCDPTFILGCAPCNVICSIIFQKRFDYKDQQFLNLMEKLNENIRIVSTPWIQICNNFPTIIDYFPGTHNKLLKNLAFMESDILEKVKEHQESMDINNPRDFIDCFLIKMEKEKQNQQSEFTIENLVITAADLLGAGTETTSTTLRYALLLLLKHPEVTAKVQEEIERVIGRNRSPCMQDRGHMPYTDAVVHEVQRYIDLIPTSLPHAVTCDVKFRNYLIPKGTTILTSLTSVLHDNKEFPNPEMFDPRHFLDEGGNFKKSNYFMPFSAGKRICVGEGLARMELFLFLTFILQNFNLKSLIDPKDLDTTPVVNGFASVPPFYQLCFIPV

For `O[C@H]1CC[C@H](C(CC2CCCCN2)C2CCCCC2)CC1` (stereo partly drawn) [trans-OH-Phx], the IC50 (HepG2 cells [1]) is listed as 56 µM and the “plasma trans-OH-Phx level post-dosage” value ([2]; most patients, ref Amoah et al. 1986, Cooper et al. 1984, 1987) is listed as “undetectable”.

With `OC1CCC([C@@H](CC2CCCCN2)C2CCCCC2)CC1` (stereo in doubt) [cis-OH-Phx] the IC50 (HepG2 cells [1]) was 90 µM.

For `O[C@H]1CC[C@H](C(CC2CCCCN2)C2CCCCC2)CC1` (stereo partly drawn) [M1, trans-OH-Phx-1], the “increase of M1 compared to EV control cells” value [3] was 2.6 fold.

In the case of `C1CCC(C(CC2CCCCN2)C2CCCCC2)CC1` (stereo not shown) [perhexiline], the “cellular ATP levels at 10 μM” value (HepG2 cells [4]; 10 μM) is reported as “largely depleted”, the “cellular ATP levels” value (HepG2 cells [4]; 2.5–10 μM) is reported as “concentration-dependent decrease” and the “parent perhexiline level vs EV control” value [5] is reported as “significant reduction”. The “protective effect on ATP levels and LDH release vs EV control” value (from here on “protective effect … vs EV control”) [6] was “little protective effect”, the CHOP protein level [7] was “markedly increased” and the “caspase 3/7 activity” value (HepG2 cells [8]) was “increase”. For the same molecule, the “parent perhexiline level vs EV control” value [9] was “significant reduction”, the “perhexiline-induced increase in CHOP protein vs EV control” value [10] was “greatly reduced” and the “perhexiline-induced increase in ER stress gene mRNA vs EV control” value ([10]; 10 μM, 24 h) was “drastically attenuated”. For the same molecule, the “perhexiline-induced increase in caspase 3/7 vs EV control” value ([10]; 24 h) was “abolished”, the “amount of parent perhexiline relative to EV control” value [11] was 1% and the “parent perhexiline level vs EV control” value [12] was “significant reduction”. For the same molecule, the “mitochondrial membrane potential level (JC-1)” value (HepG2 cells [13]) was “significant concentration-dependent decrease”, the “plasma perhexiline beyond 24 h after a single administration” value ([2]; known extensive metabolizers, ref Cooper et al. 1987) was “undetectable” and the “caspase 3/7 activities, EV control vs CYP3A4 cells” value [14] was “little difference”. For the same molecule, the “effect in JC-1 staining vs EV control” value [14] was “marginal protective effect”, the “protective effect … vs EV control” value ([14]; 5–10 μM, 24 h) was “little protective effect” and the LDH release (HepG2 cells [15]) was “concentration-dependent increase”. The “mRNA levels of ATF6, ERN1, EIF2AK3, ATF4, and DDIT3 (fold change vs DMSO)” value [16] was “significantly elevated”, the “concentration at which cytotoxicity was observed starting” value ([17]; hepatic cells, concentrations ranged from 2.5 μM to 15 μM) was 5 µM and the “lowest concentration at which a decrease in ATP was observed” value ([17]; primary human hepatocytes, 5 to 15 μM) was 5 µM. The IC50 at 24 h [18] was 8 µM, the cell viability (HepG2 cells [19]) was “significant decrease” and the “protective effect … vs EV control” value [20] was “little protective effect”.

For `C=C(C)[C@@H]1CCC2=CC(=O)C[C@@H](C)[C@]2(C)C1` [nootkatone], the “effect on the formation of M1, M3, and M5” value (CYP2C19; nootkatone 10 μM (CYP2C19 inhibitor)) was “did not show significant effect” and the “effect on the relative abundance of trans-OH-Phx” value (CYP2C19; nootkatone (CYP2C19 inhibitor)) was “little effect”.

In the case of `C1CCC(C(CC2CCCCN2)C2CCCCC2)CC1` (single isomer, unassigned; (-)) [(−)-perhexiline], the “clearance relative to the other enantiomer” value ([2]; attributed to CYP2D6-mediated metabolism, ref Davies et al. 2008) is listed as “higher clearance rate”.

In the case of `CC(=O)N1CCN(c2ccc(OCC3COC(Cn4ccnc4)(c4ccc(Cl)cc4Cl)O3)cc2)CC1` (stereo not shown) [ketoconazole], the “suppression of formation of M3 (trans-OH-Phx-2)” value (CYP3A4; ketoconazole 2 μM, perhexiline 30 μM) is reported as “up to 80%”, the “effect on formation of M1 (trans-OH-Phx-1)” value (CYP3A4; [21]) is reported as “reduced” and the “effect on formation of M5 (cis-OH-Phx)” value (CYP3A4; [21]) is reported as “did not have effect”.
